Laboratory results from publication PMC11831733 (RSC Advances, 2025).
Converted amounts (≈) assume the structure as drawn.

Columns and labels:
[1] = Cytotoxicity, resazurin microplate assay; format: cell-based; details: human, NCI-H187 cells (human small-cell lung cancer, ATCC CRL-5804)
Procedure, shortened: (§1)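 Test compound and cell suspension were combined in triplicate wells and kept at 37 °C in humidified 5% CO2 for 3 d (MCF-7) or 5 d (NCI-H187). A 62.6 μg mL−1 resazurin solution was then added, followed by 4 h at 37 °C. Fluorescence was read bottom-mode at excitation 530 nm and emission 590 nm, and the blank was subtracted.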

[2] = Cytotoxicity, resazurin microplate assay; format: cell-based; details: human, MCF-7 cells (human breast cancer, ATCC HTC-22)
Procedure, shortened: as §1

in vitro = format: cell-based, African green monkey; details: African green monkey, Cytotoxicity (IC50, μM) Vero
C. acutatum (BCC 58146) = experiment: microbe, parasite or virus in culture; format: cell-based; details: Colletotrichum acutatum, read-out: Anti-phytopathogenic fungal (MIC, μM) C. acutatum
[3] = system: A. brassicicola (BCC 42724); experiment: microbe, parasite or virus in culture; format: cell-based; details: Alternaria brassicicola, read-out: Anti-phytopathogenic fungal (MIC, μM) A. brassicicola
[4] = system: all cell lines tested (Plasmodium falciparum, mammalian, and fungal); experiment: Antiproliferative activity over all cell lines tested; format: cell-based; details: P. falciparum, mammalian and fungal cells
[5] = system: Vero cells (African green monkey kidney fibroblast); experiment: in vitro; format: cell-based; details: read-out: Cytotoxicity (IC50, μM) Vero

SMILES	IC50 at 5 d [1] [µM]	IC50 at 3 d [2] [µM]	IC50 at 4 d (in vitro) [µM]	MIC (C. acutatum (BCC 58146)) [µM]	MIC [3] [µM]	antiproliferative activity profile (in words) [4]	IC50 [5] [µM]
CCC(=O)c1cc(OC)cc2oc3cc(C)cc(O)c3c(=O)c12 [Compound 4, 1-hydroxy-6-methoxy-3-methyl-8-propionylxanthone]	> 160	42.5	> 160	> 160	> 160	active only against mammalian cell lines	–
COc1cc2oc3cc(C)cc(O)c3c(=O)c2c(C)c1O [Compound 3, 1,7-dihydroxy-6-methoxy-3,8-dimethylxanthone]	> 175	> 175	> 175	> 175	> 175	–	–
O=C(O)CCC(=O)OCCc1ccccc1 [Compound 7, 4-oxo-4-phenethoxybutanoic acid]	> 225	> 225	> 225	> 225	> 225	–	–
COc1cc(O)c2c(=O)c3c(O)cc(C)cc3oc2c1O [Compound 1, 1,5,8-trihydroxy-6-methoxy-3-methylxanthone]	19	> 174	58.9	> 174	> 174	active only against mammalian cell lines	58.9
COc1cccc2c1C(=O)c1c(O)c3c(c(O)c1C2=O)C[C@@](O)(C(=O)CO)C[C@@H]3O[C@H]1C[C@H](N)[C@H](O)[C@H](C)O1 [Doxorubicin, reference compound]	0.2	11.9	–	–	–	–	–
COc1cc(O)c2c(=O)c3c(O)cc(C)cc3oc2c1OC [Compound 2, 1,8-dihydroxy-5,6-dimethoxy-3-methylxanthone]	> 165	> 165	> 165	> 165	> 165	–	–
C[C@@H]1[C@H](O)[C@@H](C)/C=C/C=C/C=C/C=C/C=C/C=C/C=C/[C@H](O[C@@H]2O[C@H](C)[C@@H](O)[C@H](N)[C@@H]2O)C[C@@H]2O[C@](O)(C[C@@H](O)C[C@@H](O)[C@H](O)CC[C@@H](O)C[C@@H](O)CC(=O)O[C@H]1C)C[C@H](O)[C@H]2C(=O)O [Amphotericin B, reference compound]	–	–	–	3.4 (≈ 3.14 µg/mL)	1.7 (≈ 1.57 µg/mL)	–	–
